Laboratory results from ChEMBL document CHEMBL1153543, “Discovery of novel protease activated receptors 1 antagonists with potent antithrombotic activity in vivo” (J Med Chem, 2009).
Converted amounts (≈) assume the structure as drawn.

Biological target: Proteinase-activated receptor 2 (Homo sapiens) (UniProt P55085)
Assay: Antagonist activity at PAR2 expressed in Cos7 cells assessed as SLIGRl-mediated SRE-luciferase activity
Format: functional, cell-based
Settings: COS-7

Chain of Proteinase-activated receptor 2 (Homo sapiens) (P55085 whole entry): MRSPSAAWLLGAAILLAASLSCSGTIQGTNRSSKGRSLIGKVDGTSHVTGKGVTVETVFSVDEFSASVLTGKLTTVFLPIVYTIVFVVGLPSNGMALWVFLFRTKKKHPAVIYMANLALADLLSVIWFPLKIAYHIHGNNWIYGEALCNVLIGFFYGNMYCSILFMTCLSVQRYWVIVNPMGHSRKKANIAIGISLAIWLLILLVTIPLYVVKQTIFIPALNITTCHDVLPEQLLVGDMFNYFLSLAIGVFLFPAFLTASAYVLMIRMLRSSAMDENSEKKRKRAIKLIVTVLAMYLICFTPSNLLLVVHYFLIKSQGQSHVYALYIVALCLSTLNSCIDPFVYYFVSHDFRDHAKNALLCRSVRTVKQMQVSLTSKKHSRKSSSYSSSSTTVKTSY

SMILES	pKb
N#Cc1ccccc1/C=C/C=C/C(=O)N1CCN(c2ccccn2)CC1	4.39
O=C(/C=C/c1ccccc1Cl)N1CCN(Cc2ccc(F)cc2)CC1	4.45

Biological target: T1, Proteinase-activated receptor 4 (Homo sapiens) (UniProt Q96RI0)
T1 sequence (whole entry): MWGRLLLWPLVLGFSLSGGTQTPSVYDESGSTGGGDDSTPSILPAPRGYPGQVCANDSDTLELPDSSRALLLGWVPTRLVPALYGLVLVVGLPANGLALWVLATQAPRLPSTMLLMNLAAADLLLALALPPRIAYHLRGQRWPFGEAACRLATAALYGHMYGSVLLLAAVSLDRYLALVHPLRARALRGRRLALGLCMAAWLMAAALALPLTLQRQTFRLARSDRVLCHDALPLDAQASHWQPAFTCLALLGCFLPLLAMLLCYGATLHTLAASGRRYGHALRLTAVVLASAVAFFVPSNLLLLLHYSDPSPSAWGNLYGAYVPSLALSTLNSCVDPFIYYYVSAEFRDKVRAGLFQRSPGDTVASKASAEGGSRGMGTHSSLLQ
Assay: Antagonist activity at PAR4 expressed in Cos7 cells assessed as AYPGKF-mediated SRE-luciferase activity
Format: functional, cell-based
Settings: COS-7

SMILES	pKb
N#Cc1ccccc1/C=C/C=C/C(=O)N1CCN(c2ccccn2)CC1	4.93
O=C(/C=C/c1ccccc1Cl)N1CCN(Cc2ccc(F)cc2)CC1	4.91

System: not listed separately
Assay: Selectivity for PAR1 to PAR4
Settings: not given

SMILES	Selectivity ratio
N#Cc1ccccc1/C=C/C=C/C(=O)N1CCN(c2ccccn2)CC1	5
O=C(/C=C/c1ccccc1Cl)N1CCN(Cc2ccc(F)cc2)CC1	5

System: not listed separately
Assay: Half life in rat plasma at 1 mg/kg, iv and 5 mg/kg, po
Format: ADME, organism-based
Settings: not given
Method in brief: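 Plasma half-life was measured in male rats dosed iv at 1 mg/kg and po at 5 mg/kg. The value is the mean over three rats.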

SMILES	half-life
N#Cc1ccccc1/C=C/C=C/C(=O)N1CCN(c2ccccn2)CC1	2.78 h
O=C(/C=C/c1ccccc1Cl)N1CCN(Cc2ccc(F)cc2)CC1	2.17 h

System: not listed separately
Assay: Selectivity for PAR1 to PAR2
Settings: not given

SMILES	Selectivity ratio
N#Cc1ccccc1/C=C/C=C/C(=O)N1CCN(c2ccccn2)CC1	15
O=C(/C=C/c1ccccc1Cl)N1CCN(Cc2ccc(F)cc2)CC1	15

System: Platelet
Assay: Inhibition of SFLLR-induced human platelet aggregation
Format: functional
Settings: not given

SMILES	pKb
N#Cc1ccccc1/C=C/C=C/C(=O)N1CCN(c2ccccn2)CC1	5.3
O=C(/C=C/c1ccccc1[N+](=O)[O-])N1CCN(CC2CCCCC2)CC1	5.31
O=C(/C=C/C=C/c1ccccc1[N+](=O)[O-])N1CCN(c2ccccc2)CC1	5.65
N#Cc1ccccc1/C=C/C(=O)N1CCN(C(=O)C2CCCCCC2)CC1	5.17
O=C(/C=C/c1ccccc1Cl)N1CCN(Cc2ccc(F)cc2)CC1	5.52
O=C(/C=C/C=C/c1ccccc1[N+](=O)[O-])N1CCN(C2CCCC2)CC1	5.5
CCOc1cc2c(cc1C(=O)NC)C(=N)N(CC(=O)c1cc(C(C)(C)C)c(O)c(C(C)(C)C)c1)C2	8.18

System: CHO
Assay: Inhibition of SFLLR-NH2-induced calcium release in CHO cells treated prior to SFLLR-NH2 challenge […] by FLIPR assay
Format: functional, cell-based
Settings: Cricetulus griseus, read-out: pA2 (converted)
Method in brief: (§1)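 FLIPR fluorescence assay in CHO cells. Calcium release is evoked by 1 μM SFLLR-NH₂, the PAR1-selective agonist peptide. Compound effect is given as % inhibition at 10 μM or, for competitive antagonists, as a calculated pA₂.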

SMILES	Kb
N#Cc1ccccc1/C=C/C=C/C(=O)N1CCN(c2ccccn2)CC1	324 nM
O=C(/C=C/c1c(F)cccc1F)N1CCN(C(=O)C2CCCCCC2)CC1	214 nM
O=C(/C=C/c1ccccc1[N+](=O)[O-])N1CCN(CC2CCCCC2)CC1	490 nM
O=C(/C=C/C=C/c1ccccc1[N+](=O)[O-])N1CCN(c2ccccc2)CC1	58.9 nM
N#Cc1ccccc1/C=C/C(=O)N1CCN(C(=O)C2CCCCCC2)CC1	87.1 nM
O=C(/C=C/c1ccccc1Cl)N1CCN(Cc2ccc(F)cc2)CC1	214 nM
O=C(/C=C/C=C/c1ccccc1[N+](=O)[O-])N1CCN(C2CCCC2)CC1	69.2 nM
CCOc1cc2c(cc1C(=O)NC)C(=N)N(CC(=O)c1cc(C(C)(C)C)c(O)c(C(C)(C)C)c1)C2	141 nM

System: CHO
Assay: Inhibition of SFLLR-NH2-induced calcium release in CHO cells at 10 uM treated prior to SFLLR-NH2 challenge […] by FLIPR assay
Format: functional
Settings: Cricetulus griseus
Method in brief: as §1

SMILES	inhibition at 10 µM
O=C(/C=C/c1ccccc1[N+](=O)[O-])N1CCN(C(=O)NC2CCCCC2)CC1	39.2%
Cc1cccc(CN2CCN(C(=O)/C=C/c3ccccc3[N+](=O)[O-])CC2)c1	72.4%
O=C(/C=C/c1c(F)cccc1F)N1CCN(Cc2ccc(F)c(F)c2)CC1	73.1%
Nc1ccccc1/C=C/C(=O)N1CCN(Cc2ccc(F)cc2)CC1	7.4%
N#Cc1ccccc1/C=C/C=C/C(=O)N1CCN(c2ccccn2)CC1	98.7%
O=C(/C=C/c1ccccc1[N+](=O)[O-])N1CCN(S(=O)(=O)c2ccccc2F)CC1	0%
O=C(/C=C/c1c(F)cccc1F)N1CCN(C(=O)C2CCCCCC2)CC1	98.9%
O=C(/C=C/c1ccccc1[N+](=O)[O-])N1CCN(CC2CCCCC2)CC1	91.5%
O=C(/C=C/c1ccccc1[N+](=O)[O-])N1CCC(NCc2ccc(F)cc2)CC1	0%
O=C(C#Cc1ccccc1[N+](=O)[O-])N1CCN(Cc2ccc(F)cc2)CC1	28.6%
O=C(/C=C/C=C/c1ccccc1[N+](=O)[O-])N1CCN(c2ccccc2)CC1	100%
O=C(/C=C/c1ccccc1[N+](=O)[O-])N1CCN(Cc2ccncc2)CC1	0%
O=C(/C=C/c1ccccc1[N+](=O)[O-])N1CCCN(Cc2ccc(F)cc2)CC1	38.2%
N#Cc1ccc(N2CCN(C(=O)/C=C/c3ccccc3[N+](=O)[O-])CC2)cc1	18.8%
N#Cc1ccccc1/C=C/C(=O)N1CCN(C(=O)C2CCCCCC2)CC1	92.6%
Cc1cccc(CN2CCN(C(=O)/C=C/c3c(F)cccc3F)CC2)c1	86.2%
O=C(/C=C/c1ccccc1Cl)N1CCN(Cc2ccc(F)cc2)CC1	92.8%
O=C(CCc1ccccc1[N+](=O)[O-])N1CCN(Cc2ccc(F)cc2)CC1	45.3%
O=C(/C=C/C=C/c1ccccc1[N+](=O)[O-])N1CCN(C2CCCC2)CC1	91.7%
Cc1ccc(CN2CCN(C(=O)/C=C/c3c(F)cccc3F)CC2)cc1C	65.3%
O=C(/C=C/c1ccccc1Cl)C1CCN(Cc2ccc(F)cc2)CC1	15.8%
O=C(/C=C/c1ccccc1[N+](=O)[O-])N1CCN(Cc2ccc(F)cc2)CC1	88.6%
O=C(/C=C/c1ccccc1[N+](=O)[O-])N1CCN(Cc2ccc(F)cc2)C(=O)C1	26.7%
N#Cc1ccccc1/C=C/C(=O)N1CCN(Cc2ccc(F)cc2)CC1	85.4%
O=C(/C=C/C=C/c1ccccc1[N+](=O)[O-])N1CCN(Cc2ccc(F)cc2)CC1	59.4%
O=C(/C=C/c1ccccc1[N+](=O)[O-])N1CCN(c2cccc(Cl)c2)CC1	97.1%
O=C(/C=C/C=C/c1ccccc1Cl)N1CCCN(Cc2ccc(F)cc2)CC1	37.8%
O=C(/C=C/c1ccccc1Br)N1CCN(Cc2ccc(F)cc2)CC1	93.1%
O=C(/C=C/c1cccc(Cl)c1)N1CCN(Cc2ccc(F)cc2)CC1	0.7%
O=C(/C=C/c1ccccc1[N+](=O)[O-])N1CCN(C(=O)C2CCCCCC2)CC1	99.9%

System: Rattus norvegicus
Assay: Increase in occlusion time of arteriovenous shunt in Crl; OFA Sprague-Dawley rat at 40 mg/kg, po
Format: functional
Settings: not given
Method in brief: (§2)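 Anesthetized rats; extracorporeal shunt from left carotid artery to right jugular vein, silk thread in the central portion as thrombogenic substrate. A thermal microprobe on the central shunt section gives time to occlusion, seen as a sharp temperature drop. Compound given iv at 1.25 mg/kg or orally at 40 mg/kg. Result expressed as % increase in occlusion time.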

SMILES	Activity
N#Cc1ccccc1/C=C/C=C/C(=O)N1CCN(c2ccccn2)CC1	54%
O=C(/C=C/c1c(F)cccc1F)N1CCN(C(=O)C2CCCCCC2)CC1	0%
O=C(/C=C/c1ccccc1Cl)N1CCN(Cc2ccc(F)cc2)CC1	59%
O=C(/C=C/C=C/c1ccccc1[N+](=O)[O-])N1CCN(C2CCCC2)CC1	7%
CCOc1cc2c(cc1C(=O)NC)C(=N)N(CC(=O)c1cc(C(C)(C)C)c(O)c(C(C)(C)C)c1)C2	43%

System: not listed separately
Assay: Solubility in water
Format: physicochemical
Settings: not given
Method in brief: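 Aqueous solubility was determined on the hydrochloride salt and expressed in mg/mL.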

SMILES	solubility
N#Cc1ccccc1/C=C/C=C/C(=O)N1CCN(c2ccccn2)CC1	2500 µg/mL (≈ 7.26 mM)
O=C(/C=C/c1ccccc1Cl)N1CCN(Cc2ccc(F)cc2)CC1	1700 µg/mL (≈ 4.74 mM)

System: not listed separately
Assay: Clearance in rat
Format: ADME, organism-based
Settings: in vivo
Method in brief: (§3)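 Rat pharmacokinetic parameters were determined on the hydrochloride salt of each compound.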

SMILES	clearance
N#Cc1ccccc1/C=C/C=C/C(=O)N1CCN(c2ccccn2)CC1	6 mL/min/kg
O=C(/C=C/c1ccccc1Cl)N1CCN(Cc2ccc(F)cc2)CC1	40 mL/min/kg

Biological target: T2, Proteinase-activated receptor 1 (Homo sapiens) (UniProt P25116)
T2 sequence (whole entry): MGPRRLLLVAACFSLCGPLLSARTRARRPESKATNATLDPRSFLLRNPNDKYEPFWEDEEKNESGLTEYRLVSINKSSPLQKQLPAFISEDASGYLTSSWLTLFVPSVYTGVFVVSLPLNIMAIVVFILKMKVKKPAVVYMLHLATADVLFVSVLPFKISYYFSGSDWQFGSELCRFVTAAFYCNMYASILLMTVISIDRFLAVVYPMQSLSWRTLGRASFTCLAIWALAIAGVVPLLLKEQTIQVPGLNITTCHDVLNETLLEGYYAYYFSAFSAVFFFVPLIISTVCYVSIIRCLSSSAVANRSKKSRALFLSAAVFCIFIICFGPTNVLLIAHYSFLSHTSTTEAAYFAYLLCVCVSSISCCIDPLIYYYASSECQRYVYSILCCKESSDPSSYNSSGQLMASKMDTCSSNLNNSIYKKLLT
Assay: Antagonist activity at PAR1 expressed in Cos7 cells assessed as SFLLR-mediated SRE-luciferase activity
Format: functional, cell-based
Settings: COS-7

SMILES	pKb
N#Cc1ccccc1/C=C/C=C/C(=O)N1CCN(c2ccccn2)CC1	5.6
O=C(/C=C/c1ccccc1Cl)N1CCN(Cc2ccc(F)cc2)CC1	5.55

System: Rattus norvegicus
Assay: Increase in occlusion time of arteriovenous shunt in Crl: OFA Sprague-Dawley rat at 1.25 mg/kg, iv
Format: functional
Settings: not given
Method in brief: as §2

SMILES	Activity
N#Cc1ccccc1/C=C/C=C/C(=O)N1CCN(c2ccccn2)CC1	58%
O=C(/C=C/c1c(F)cccc1F)N1CCN(C(=O)C2CCCCCC2)CC1	14%
O=C(/C=C/c1ccccc1[N+](=O)[O-])N1CCN(CC2CCCCC2)CC1	29%
O=C(/C=C/C=C/c1ccccc1[N+](=O)[O-])N1CCN(c2ccccc2)CC1	3%
N#Cc1ccccc1/C=C/C(=O)N1CCN(C(=O)C2CCCCCC2)CC1	19%
O=C(/C=C/c1ccccc1Cl)N1CCN(Cc2ccc(F)cc2)CC1	28%
O=C(/C=C/C=C/c1ccccc1[N+](=O)[O-])N1CCN(C2CCCC2)CC1	44%
CCOc1cc2c(cc1C(=O)NC)C(=N)N(CC(=O)c1cc(C(C)(C)C)c(O)c(C(C)(C)C)c1)C2	27%

System: not listed separately
Assay: Oral bioavailability in rat
Format: ADME, organism-based
Settings: in vivo
Method in brief: as §3

SMILES	bioavailability
N#Cc1ccccc1/C=C/C=C/C(=O)N1CCN(c2ccccn2)CC1	42%
O=C(/C=C/c1ccccc1Cl)N1CCN(Cc2ccc(F)cc2)CC1	43%
